Experimental data from ChEMBL document CHEMBL1143979, “1-, 3- and 8-substituted-9-deazaxanthines as potent and selective antagonists at the human A2B adenosine receptor” (Bioorg Med Chem, 2008).
Where “and” joins values, the source holds several entries; their conditions need not be identical. Equal values may be shown once.

Columns and labels:
Adenosine receptor A2a = Adenosine receptor A2a (Homo sapiens, UniProt P29274); test: Displacement of [3H]ZM-241385 from human adenosine A2A receptor expressed in CHO cells; assay type: cell-based
Chain of Adenosine receptor A2a (P29274 whole entry): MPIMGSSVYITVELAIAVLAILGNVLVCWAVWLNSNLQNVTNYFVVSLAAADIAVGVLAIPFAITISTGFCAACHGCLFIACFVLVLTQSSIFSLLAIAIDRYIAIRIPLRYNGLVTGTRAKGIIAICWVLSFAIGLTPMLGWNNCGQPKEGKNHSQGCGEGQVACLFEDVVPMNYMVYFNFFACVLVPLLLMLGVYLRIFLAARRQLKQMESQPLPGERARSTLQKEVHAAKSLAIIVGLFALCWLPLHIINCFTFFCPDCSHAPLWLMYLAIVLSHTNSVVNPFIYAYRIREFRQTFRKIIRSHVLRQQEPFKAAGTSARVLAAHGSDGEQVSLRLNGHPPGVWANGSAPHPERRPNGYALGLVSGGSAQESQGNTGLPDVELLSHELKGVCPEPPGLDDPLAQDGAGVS
How it was run: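 Competition binding at cloned human receptors: [3H]DPCPX for A1 and A2B, [3H]ZM241385 for A2A, [3H]NECA for A3. Screening compounds are reported as % radioligand displacement at one concentration. SEM below 10%.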

Homo sapiens = species on record: Homo sapiens; test: Selectivity index, ratio for human adenosine A2A receptor to human adenosine A2B receptor
Adenosine receptor A2b = target: T1, Adenosine receptor A2b (Homo sapiens, UniProt P29275); test: Displacement of [3H]DPCPX from human adenosine A2B receptor expressed in HEK293 cells; assay type: cell-based
T1 sequence (P29275 whole entry): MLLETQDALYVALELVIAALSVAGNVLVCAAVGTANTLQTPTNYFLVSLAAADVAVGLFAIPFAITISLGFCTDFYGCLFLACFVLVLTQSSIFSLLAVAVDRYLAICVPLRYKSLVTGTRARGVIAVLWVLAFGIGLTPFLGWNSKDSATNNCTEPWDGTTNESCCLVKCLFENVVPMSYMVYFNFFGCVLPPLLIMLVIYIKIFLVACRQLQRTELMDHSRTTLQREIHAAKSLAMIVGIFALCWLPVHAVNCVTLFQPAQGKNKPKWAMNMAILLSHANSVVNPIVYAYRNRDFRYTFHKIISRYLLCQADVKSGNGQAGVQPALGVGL

| Ki (Adenosine receptor A2a) | Ratio (Homo sapiens) | Ki (Adenosine receptor A2b; read-out: Log Ki (converted)) | Ki (Adenosine receptor A2b; read-out: Ki) | Structure (SMILES) |
| --- | --- | --- | --- | --- |
| 0.038 µM | 5.5 | 0.00692 µM |  | CCCn1c(=O)c2[nH]c(-c3ccc(OCC(=O)N4CCN(c5ccccc5Cl)CC4)cc3)cc2n(CCC)c1=O |
| 0.0741 µM | 9.8 | 0.00759 µM |  | CCCn1c(=O)c2[nH]c(-c3ccc(OCC(=O)N4CCN(c5c(Cl)cncc5Cl)CC4)cc3)cc2n(CCC)c1=O |
| 2.34 µM | 45.7 | 0.0513 µM |  | COc1ccccc1N1CCN(C(=O)COc2ccc(-c3cc4c([nH]3)c(=O)n(C)c(=O)n4C)cc2)CC1 |
| 0.355 µM | 56 | 0.00631 µM |  | Cn1c(=O)c2[nH]c(-c3ccc(OCC(=O)N4CCN(c5ccc(C#N)cc5)CC4)cc3)cc2n(C)c1=O |
| 0.708 µM | 12 | 0.0589 µM |  | Cn1c(=O)c2[nH]c(-c3ccc(OCC(=O)N4CCN(c5ccccn5)CC4)cc3)cc2n(C)c1=O |
| 0.617 µM | 22 | 0.0275 µM |  | Cn1c(=O)c2[nH]c(-c3ccc(OCC(=O)N4CCN(c5ccc(O)cc5)CC4)cc3)cc2n(C)c1=O |
| 0.24 µM | 36.3 | 0.00661 µM |  | CCCn1c(=O)c2[nH]c(-c3ccc(OC(C)C(=O)N4CCN(c5ccccc5)CC4)cc3)cc2n(CCC)c1=O (stereo not drawn) |
| 0.224 µM | 3.2 | 0.0692 µM |  | CCCn1c(=O)c2[nH]c(-c3ccc(OCC(=O)N4CCN(c5ccccc5Cl)CC4)cc3)cc2n(C)c1=O |
| 0.631 µM | 106 | 0.00575 µM |  | CCCn1c(=O)n(C)c(=O)c2[nH]c(-c3ccc(OCC(=O)N4CCN(c5nc6ccc(Cl)cc6s5)CC4)cc3)cc21 |
| 0.589 µM | 28.2 | 0.0209 µM |  | CCCn1c(=O)c2[nH]c(-c3ccc(OCC(=O)N4CCC(c5ccccc5)CC4)cc3)cc2n(CCC)c1=O |
| 0.355 µM | 17.4 | 0.0204 µM |  | CC(Oc1ccc(-c2cc3c([nH]2)c(=O)n(C)c(=O)n3C)cc1)C(=O)N1CCN(c2ccccc2)CC1 (stereo not drawn) |
| 0.158 µM | 33.9 | 0.00468 µM |  | CCCn1c(=O)c2[nH]c(-c3ccc(OC(C)C(=O)N4CCc5ccccc5C4)cc3)cc2n(CCC)c1=O (stereo not drawn) |
| 0.479 µM | 79 | 0.00603 µM |  | CCCn1c(=O)n(C)c(=O)c2[nH]c(-c3ccc(OCC(=O)N4CCN(c5cccc(Cl)c5)CC4)cc3)cc21 |
| 0.316 µM | 24 | 0.0132 µM |  | CCCn1c(=O)c2[nH]c(-c3ccc(OCC(=O)N4CCN(c5ccccc5)CC4)cc3)cc2n(C)c1=O |
| 0.302 µM | 26.9 | 0.0112 µM |  | Cn1c(=O)c2[nH]c(-c3ccc(OCC(=O)N4CCC(C(=O)c5ccc(F)cc5)CC4)cc3)cc2n(C)c1=O |
| 0.132 µM | 31.6 | 0.00417 µM |  | Cn1c(=O)c2[nH]c(-c3ccc(OCC(=O)N4CCN(c5ccc(C(F)(F)F)cc5)CC4)cc3)cc2n(C)c1=O |
| 0.115 µM | 33.1 | 0.00347 µM |  | Cn1c(=O)c2[nH]c(-c3ccc(OCC(=O)N4CCN(c5ccc(Br)cc5)CC4)cc3)cc2n(C)c1=O |
| 0.324 µM | 112 | 0.00288 µM |  | Cn1c(=O)c2[nH]c(-c3ccc(OCC(=O)N4CCC(O)(c5ccc(Cl)cc5)CC4)cc3)cc2n(C)c1=O |
| 0.155 µM | 55 |  | 0.003 µM | Cn1c(=O)c2[nH]c(-c3ccc(OCC(=O)N4CCN(c5cccc(Cl)c5)CC4)cc3)cc2n(C)c1=O |
| 1.15 µM | 85.1 | 0.0135 µM |  | CCCn1c(=O)c2[nH]c(-c3ccc(OCC(=O)N4CCC(O)(c5ccccc5)CC4)cc3)cc2n(CCC)c1=O |
| 0.417 µM | 30.9 | 0.0135 µM |  | Cn1c(=O)c2[nH]c(-c3ccc(OCC(=O)N4CCN(c5ncccn5)CC4)cc3)cc2n(C)c1=O |
| 0.174 µM | 5.49 | 0.0316 µM |  | Cn1c(=O)c2[nH]c(-c3ccc(OC(C)(C)C(=O)N4CCN(c5ccccc5)CC4)cc3)cc2n(C)c1=O |
| 1.02 µM | 398 |  | 0.0025 µM | CCCn1c(=O)n(C)c(=O)c2[nH]c(-c3ccc(OCC(=O)N4CCC(c5ccccc5)CC4)cc3)cc21 |
| 0.182 µM | 50.1 | 0.00363 µM |  | Cn1c(=O)c2[nH]c(-c3ccc(OCC(=O)N4CCN(c5nc6cc(Cl)ccc6s5)CC4)cc3)cc2n(C)c1=O |
| 0.741 µM | 10.5 | 0.0708 µM |  | CC(Oc1ccc(-c2cc3c([nH]2)c(=O)n(C)c(=O)n3C)cc1)C(=O)N1CCN(c2ccccc2Cl)CC1 (stereo not drawn) |

| Ki (Adenosine receptor A2a) | Ratio (Homo sapiens) | Ki (Adenosine receptor A2b; read-out: Log Ki (converted)) | Ki (Adenosine receptor A2b; read-out: Ki) | Structure (SMILES) |
| --- | --- | --- | --- | --- |
| 0.398 µM | 43.7 | 0.00912 µM |  | CCCn1c(=O)n(C)c(=O)c2[nH]c(-c3ccc(OCC(=O)N4CCC(c5ccc(OC)cc5)CC4)cc3)cc21 |
| 0.355 µM | 56 | 0.00631 µM |  | Cn1c(=O)c2[nH]c(-c3ccc(OCC(=O)N4CCN(c5ccccc5Cl)CC4)cc3)cc2n(C)c1=O |
| 0.17 µM | 12.9 | 0.0132 µM |  | COc1ccc(N2CCN(C(=O)COc3ccc(-c4cc5c([nH]4)c(=O)n(C)c(=O)n5C)cc3)CC2)cc1 |
| 0.162 µM | 33.8 | 0.00479 µM |  | CCCn1c(=O)c2[nH]c(-c3ccc(OCC(=O)N4CCN(c5ccccc5)CC4)cc3)cc2n(CCC)c1=O |
| 1.45 µM | 25.1 | 0.0575 µM |  | COc1cc(-c2cc3c([nH]2)c(=O)n(C)c(=O)n3C)ccc1OCC(=O)N1CCN(c2ccccc2)CC1 |
| 1.05 µM | 40.7 | 0.0214 µM |  | CCCn1c(=O)c2[nH]c(-c3ccc(OCC(=O)N4CCC(c5ccccc5)(c5ccccc5)CC4)cc3)cc2n(CCC)c1=O |
| 0.871 µM | 28.2 | 0.0309 µM |  | COc1ccc(C2CCN(C(=O)COc3ccc(-c4cc5c([nH]4)c(=O)n(C)c(=O)n5C)cc3OC)CC2)cc1 |
| 1.58 µM | 30.9 | 0.0513 µM |  | CCCn1c(=O)c2[nH]c(-c3ccc(OCC(=O)N4CCN(C(c5ccccc5)c5ccccc5)CC4)cc3)cc2n(CCC)c1=O |
| 1.1 µM | 74.1 | 0.0148 µM |  | CCCn1c(=O)n(C)c(=O)c2[nH]c(-c3ccc(OCC(=O)N4CCN(c5ccccc5Cl)CC4)cc3)cc21 |
| 0.794 µM | 64.6 | 0.0123 µM |  | Cn1c(=O)c2[nH]c(-c3ccc(OCC(=O)N4CCC(c5ccccc5)CC4)cc3)cc2n(C)c1=O |
| 0.24 µM | 25 | 0.00955 µM |  | O=C(COc1ccc(-c2cc3c([nH]2)c(=O)n(CC2CC2)c(=O)n3CC2CC2)cc1)N1CCc2ccccc2C1 |
| 0.0933 µM | 40.7 | 0.00229 µM |  | CCCn1c(=O)c2[nH]c(-c3ccc(OCC(=O)N4CCc5ccccc5C4)cc3)cc2n(CCC)c1=O |
| 6.76 µM | 39 | 0.17 µM |  | COc1cc(-c2cc3c([nH]2)c(=O)n(C)c(=O)n3C)ccc1OCC(=O)N1CCc2ccccc2C1 |
| 0.407 µM | 66.1 | 0.00617 µM |  | CCCn1c(=O)n(C)c(=O)c2[nH]c(-c3ccc(OCC(=O)N4CCC(c5ccccc5OC)CC4)cc3)cc21 |
| 0.389 µM | 213 |  | 0.002 µM | Cc1ccc(N2CCN(C(=O)C(C)Oc3ccc(-c4cc5c([nH]4)c(=O)n(C)c(=O)n5C)cc3)CC2)cc1 (stereo not drawn) |
| 0.174 µM | 41.7 | 0.00417 µM |  | CCCn1c(=O)c2[nH]c(-c3ccc(OCC(=O)N4CCN(c5ccc(C(F)(F)F)cc5)CC4)cc3)cc2n(CCC)c1=O |
| 0.269 µM | 26 | 0.00813 µM |  | CC(Oc1ccc(-c2cc3c([nH]2)c(=O)n(C)c(=O)n3C)cc1)C(=O)N1CCN(c2ccc(Br)cc2)CC1 (stereo not drawn) |
| 0.398 µM | 117 | 0.00339 µM |  | Cn1c(=O)c2[nH]c(-c3ccc(OCC(=O)N4CCN(c5ccc(Cl)cc5)CC4)cc3)cc2n(C)c1=O |
| 0.324 µM | 33.8 | 0.00955 µM |  | Cn1c(=O)c2[nH]c(-c3ccc(OCC(=O)N4CCN(c5ccc(F)cc5)CC4)cc3)cc2n(C)c1=O |
| 0.708 µM | 27.5 | 0.0257 µM |  | CCCn1c(=O)n(C)c(=O)c2[nH]c(-c3ccc(OCC(=O)N4CCN(c5ccccc5)CC4)cc3)cc21 |
| 0.115 µM | 75.9 |  | 0.0015 µM | CCCn1c(=O)c2[nH]c(-c3ccc(OCC(=O)N4CCN(c5cccc(Cl)c5)CC4)cc3)cc2n(CCC)c1=O |
| 0.646 µM | 151 | 0.00427 µM |  | CCCn1c(=O)n(C)c(=O)c2[nH]c(-c3ccc(OCC(=O)N4CCN(c5c(Cl)cncc5Cl)CC4)cc3)cc21 |
| 0.398 µM | 81 | 0.0049 µM |  | COCCn1c(=O)c2[nH]c(-c3ccc(OCC(=O)N4CCN(c5ccccc5)CC4)cc3)cc2n(CCOC)c1=O |
| 0.562 µM | 135 | 0.00417 µM |  | CCCn1c(=O)n(C)c(=O)c2[nH]c(-c3ccc(OC(C)(C)C(=O)N4CCN(c5ccccc5)CC4)cc3)cc21 |
| 0.209 µM and 1 µM |  | 0.0145 µM and 0.00724 µM |  | CCCn1c(=O)n(C)c(=O)c2[nH]c(-c3ccc(OCC(=O)N4CCc5ccccc5C4)cc3)cc21 |

| Structure (SMILES) | Ki (Adenosine receptor A2a) | Ratio (Homo sapiens) | Ki (Adenosine receptor A2b; read-out: Log Ki (converted)) | Ki (Adenosine receptor A2b; read-out: Ki) |
| --- | --- | --- | --- | --- |
| Cn1c(=O)c2[nH]c(-c3ccc(OCC(=O)N4CCN(Cc5ccccc5)CC4)cc3)cc2n(C)c1=O | 1.55 µM | 28.8 | 0.0537 µM |  |
| CCCn1c(=O)c2[nH]c(-c3ccc(OCC(=O)N4CCN(Cc5ccccc5)CC4)cc3)cc2n(CCC)c1=O | 0.257 µM | 41.7 | 0.00617 µM |  |
| CN1CCN(C(=O)COc2ccc(-c3cc4c([nH]3)c(=O)n(C)c(=O)n4C)cc2)CC1 | 0.794 µM | 4.05 | 0.174 µM |  |
